From ChEMBL document CHEMBL3580617, “Discovery of Benzimidazole CYP11B2 Inhibitors with in Vivo Activity in Rhesus Monkeys” (ACS Med Chem Lett, 2015)

Tests used:
[1] = biological target: T1, Steroid 17-alpha-hydroxylase/17,20 lyase (Homo sapiens, UniProt P05093); assay: Inhibition of human CYP17 expressed in COS7 cells incubated for 1 hr before 17-hydroxypregnenolone substrate addition by EIA method; type: cell-based, COS-7
T1 sequence (P05093 whole entry): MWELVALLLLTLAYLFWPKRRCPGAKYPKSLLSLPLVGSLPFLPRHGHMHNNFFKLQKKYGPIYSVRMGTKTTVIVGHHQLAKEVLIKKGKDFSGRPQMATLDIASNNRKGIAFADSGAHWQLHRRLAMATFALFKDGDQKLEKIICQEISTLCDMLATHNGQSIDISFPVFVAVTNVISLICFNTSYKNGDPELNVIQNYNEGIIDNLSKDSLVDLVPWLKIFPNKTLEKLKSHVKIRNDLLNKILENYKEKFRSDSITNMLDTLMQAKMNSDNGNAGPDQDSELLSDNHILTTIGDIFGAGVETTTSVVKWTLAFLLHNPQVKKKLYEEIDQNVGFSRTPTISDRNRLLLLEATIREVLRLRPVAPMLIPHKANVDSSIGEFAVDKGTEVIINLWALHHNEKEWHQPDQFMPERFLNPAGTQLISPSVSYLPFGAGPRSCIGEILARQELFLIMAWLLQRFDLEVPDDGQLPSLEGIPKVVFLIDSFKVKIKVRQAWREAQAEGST

[2] = biological target: T2, Aromatase (Homo sapiens, UniProt P11511); assay: Inhibition of CYP19 (unknown origin) using MFC substrate incubated for 30 mins
T2 sequence (P11511 whole entry): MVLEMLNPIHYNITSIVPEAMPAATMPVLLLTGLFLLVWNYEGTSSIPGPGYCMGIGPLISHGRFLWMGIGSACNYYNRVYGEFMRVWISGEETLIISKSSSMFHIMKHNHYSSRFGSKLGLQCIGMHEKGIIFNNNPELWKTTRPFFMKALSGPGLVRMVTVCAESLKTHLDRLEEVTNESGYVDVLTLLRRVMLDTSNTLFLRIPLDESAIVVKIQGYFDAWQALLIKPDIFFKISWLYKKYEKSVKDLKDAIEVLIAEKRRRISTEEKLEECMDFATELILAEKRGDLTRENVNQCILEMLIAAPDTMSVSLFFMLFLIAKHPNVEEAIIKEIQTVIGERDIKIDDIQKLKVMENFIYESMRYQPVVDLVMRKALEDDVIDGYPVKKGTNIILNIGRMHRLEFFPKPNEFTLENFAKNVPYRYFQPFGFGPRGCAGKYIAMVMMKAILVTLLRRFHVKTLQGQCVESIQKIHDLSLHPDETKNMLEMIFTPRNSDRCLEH

[3] = Fraction unbound in rat plasma at […] incubated for 4 hrs by equilibrium dialysis and LC/MS method; type: ADME, cell-free
[4] = Intrinsic clearance in rat liver microsomes at […] incubated for 10 mins before NADPH addition by LC/MS method; type: ADME; settings: read-out: CLH
[5] = Oral bioavailability in Sprague-Dawley rat at 2 mg/kg by LC-MS/MS method; type: ADME, organism-based; settings: in vivo
In short: (§1)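 In the rat pharmacokinetic study, AUC was normalized for dose (μM·h·kg/mg), plasma clearance was expressed in mL/min/kg, and oral bioavailability was calculated.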

[6] = tested on: Rattus norvegicus; assay: Dose normalized AUC in Sprague-Dawley rat at 2 mg/kg, po or 1 mg/kg, iv by LC-MS/MS method; type: ADME, organism-based; settings: in vivo; in short: as §1
[7] = Plasma clearance in Sprague-Dawley rat at 2 mg/kg, po or 1 mg/kg, iv by LC-MS/MS method; type: ADME, organism-based; in short: as §1
[8] = biological target: T3, Steroid 21-hydroxylase (Homo sapiens, UniProt P08686); assay: Inhibition of human CYP21 expressed in COS7 cells incubated for 1 hr before […] substrate addition by HTRF-based assay; type: cell-based, COS-7
T3 sequence (P08686 whole entry): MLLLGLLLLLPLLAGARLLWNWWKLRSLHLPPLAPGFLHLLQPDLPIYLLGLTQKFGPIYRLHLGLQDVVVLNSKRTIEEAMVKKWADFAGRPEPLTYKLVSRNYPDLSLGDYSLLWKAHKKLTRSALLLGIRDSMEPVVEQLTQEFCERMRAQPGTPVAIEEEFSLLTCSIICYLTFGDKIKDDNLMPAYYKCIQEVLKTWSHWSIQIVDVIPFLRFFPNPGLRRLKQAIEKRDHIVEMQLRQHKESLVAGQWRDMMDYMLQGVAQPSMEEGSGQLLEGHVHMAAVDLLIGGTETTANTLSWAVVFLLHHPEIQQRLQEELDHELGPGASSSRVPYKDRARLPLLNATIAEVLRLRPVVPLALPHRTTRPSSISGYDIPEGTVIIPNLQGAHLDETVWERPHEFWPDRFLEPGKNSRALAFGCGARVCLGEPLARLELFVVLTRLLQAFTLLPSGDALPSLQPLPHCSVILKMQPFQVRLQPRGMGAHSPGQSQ

[9] = biological target: Cytochrome P450 3A4 (Homo sapiens, UniProt P08684); assay: Inhibition of CYP3A4 (unknown origin); type: ADME
Sequence of Cytochrome P450 3A4 (P08684 whole entry): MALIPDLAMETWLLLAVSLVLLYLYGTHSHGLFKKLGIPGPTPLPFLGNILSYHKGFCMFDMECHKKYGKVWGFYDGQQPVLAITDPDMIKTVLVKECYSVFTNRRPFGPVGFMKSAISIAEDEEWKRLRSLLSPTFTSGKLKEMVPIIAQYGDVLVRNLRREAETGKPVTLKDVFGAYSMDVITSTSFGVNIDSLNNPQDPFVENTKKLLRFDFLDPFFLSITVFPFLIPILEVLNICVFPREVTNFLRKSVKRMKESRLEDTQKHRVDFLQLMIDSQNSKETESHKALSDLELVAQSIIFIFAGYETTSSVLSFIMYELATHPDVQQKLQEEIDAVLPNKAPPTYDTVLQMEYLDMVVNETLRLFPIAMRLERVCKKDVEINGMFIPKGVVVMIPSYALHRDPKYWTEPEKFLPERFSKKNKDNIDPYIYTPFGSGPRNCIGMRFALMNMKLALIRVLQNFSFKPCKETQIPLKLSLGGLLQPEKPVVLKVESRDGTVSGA

[10] = biological target: Cytochrome P450 2C9 (Homo sapiens, UniProt P11712); assay: Inhibition of CYP2C9 (unknown origin); type: ADME
Sequence of Cytochrome P450 2C9 (P11712 whole entry): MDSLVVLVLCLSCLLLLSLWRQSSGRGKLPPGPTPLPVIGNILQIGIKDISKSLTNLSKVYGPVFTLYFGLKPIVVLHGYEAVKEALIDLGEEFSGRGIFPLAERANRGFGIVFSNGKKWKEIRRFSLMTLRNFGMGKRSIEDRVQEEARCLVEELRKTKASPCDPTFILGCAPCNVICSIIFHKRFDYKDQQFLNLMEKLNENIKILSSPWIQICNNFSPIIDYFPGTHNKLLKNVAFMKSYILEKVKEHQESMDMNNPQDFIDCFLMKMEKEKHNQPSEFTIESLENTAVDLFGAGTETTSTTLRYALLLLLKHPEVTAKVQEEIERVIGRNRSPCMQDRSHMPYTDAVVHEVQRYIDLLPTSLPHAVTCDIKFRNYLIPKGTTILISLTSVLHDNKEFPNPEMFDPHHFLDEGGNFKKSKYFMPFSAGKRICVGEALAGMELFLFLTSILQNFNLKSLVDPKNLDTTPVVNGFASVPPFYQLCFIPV

[11] = biological target: Cytochrome P450 2D6 (Homo sapiens, UniProt P10635); assay: Inhibition of CYP2D6 (unknown origin); type: ADME
Sequence of Cytochrome P450 2D6 (P10635 whole entry): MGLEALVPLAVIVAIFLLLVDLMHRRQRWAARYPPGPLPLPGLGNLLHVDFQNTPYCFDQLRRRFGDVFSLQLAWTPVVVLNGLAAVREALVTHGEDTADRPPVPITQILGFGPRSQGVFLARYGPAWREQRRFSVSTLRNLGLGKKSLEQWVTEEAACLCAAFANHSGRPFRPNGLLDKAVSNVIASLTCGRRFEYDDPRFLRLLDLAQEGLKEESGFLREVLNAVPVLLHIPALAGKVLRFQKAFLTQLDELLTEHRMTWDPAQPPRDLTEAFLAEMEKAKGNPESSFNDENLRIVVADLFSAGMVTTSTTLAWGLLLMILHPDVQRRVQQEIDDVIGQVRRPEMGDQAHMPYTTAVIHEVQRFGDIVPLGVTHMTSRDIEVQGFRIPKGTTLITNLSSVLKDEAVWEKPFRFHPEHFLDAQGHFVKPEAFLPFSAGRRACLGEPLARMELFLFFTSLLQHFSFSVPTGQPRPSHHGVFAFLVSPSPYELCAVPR

[12] = Fraction unbound in rhesus monkey plasma at […] incubated for 4 hrs by equilibrium dialysis and LC/MS method; type: ADME, cell-free, Macaca mulatta
[13] = Intrinsic clearance in rhesus monkey liver microsomes at […] incubated for 10 mins before NADPH addition by LC/MS method; type: ADME, Macaca mulatta; settings: read-out: CLH
[14] = tested on: Rhesus monkey; assay: Dose normalized AUC in rhesus monkey at 1 mg/kg, po or 0.5 mg/kg, iv by LC-MS/MS method; type: ADME, organism-based, Macaca mulatta; settings: in vivo
[15] = Plasma clearance in rhesus monkey at 1 mg/kg, po or 0.5 mg/kg, iv by LC-MS/MS method; type: ADME, organism-based, Macaca mulatta
[16] = biological target: T4, Cytochrome P450 11B2, mitochondrial (Rattus norvegicus, UniProt P30099); assay: Inhibition of rat CYP11B2 expressed in V79 cells incubated for 1 hr before 11-deoxycorticosterone substrate addition by HTRF-based assay; type: cell-based; settings: v79, 1 h
T4 sequence (P30099 whole entry): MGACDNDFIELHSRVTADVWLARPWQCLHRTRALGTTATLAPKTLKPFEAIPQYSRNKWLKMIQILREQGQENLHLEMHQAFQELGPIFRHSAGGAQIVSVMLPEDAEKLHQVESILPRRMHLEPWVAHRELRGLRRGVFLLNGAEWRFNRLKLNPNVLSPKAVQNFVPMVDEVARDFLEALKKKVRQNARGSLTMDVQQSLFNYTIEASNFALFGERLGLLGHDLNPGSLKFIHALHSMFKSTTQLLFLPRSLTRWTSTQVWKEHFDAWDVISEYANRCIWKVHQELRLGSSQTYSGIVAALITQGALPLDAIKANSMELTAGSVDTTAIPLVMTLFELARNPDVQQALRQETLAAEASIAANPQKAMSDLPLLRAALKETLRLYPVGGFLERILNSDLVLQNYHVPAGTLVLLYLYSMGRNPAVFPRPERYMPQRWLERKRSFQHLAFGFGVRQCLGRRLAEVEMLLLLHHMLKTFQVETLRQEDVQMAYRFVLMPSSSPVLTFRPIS

Row | SMILES | IC50 [1] [µM] | IC50 [2] [µM] | fraction unbound at 4 h [3] | CLint scaled [4] [L/h/kg] | bioavailability [5] [%] | AUC/dose [6] [µM·kg·h/mg] | clearance [7] [L/h/kg] | IC50 [8] [µM] | IC50 [9] [µM] | inhibition (INH) [10] | inhibition (INH) [11] | fraction unbound at 4 h [12] | CLint scaled [13] [L/h/kg] | AUC/dose [14] [µM·kg·h/mg] | clearance [15] [L/h/kg] | inhibition (INH) [16]
1 | CC(C)(O)c1cncc(-c2nc3ccc(F)cc3n2C2CC2)c1 [MSD-CYP11B2] | > 10 | 1.02 | 0.13 | < 1.2 | 76 | 4.32 | 0.6 | > 10 | > 50 | Not Active | Not Active | 0.07 | 1.32 | 1.53 | 0.3 | Not Active
2 | Fc1cncc(-c2nc3cc(F)c(F)cc3n2C2CC2)c1 | > 10 | 4.51 | 0.14 | < 1.2 | 86 | 2.1 | 2.22 | > 10 | > 50 | Not Active | Not Active | 0.23 | < 1.2 | 3.07 | 0.6 | Not Active
